Rows were chosen to be rich in hits. Some 4.3% of all compounds tested hit in one or more screens of this group.
Yeast growth inh – chemicals that inhibit yeast BB579 growth in restrictive medium (lifespan-shortening candidates) | S. cerevisiae BB579 growth, OD615, 48 h | inhibition, % at 10 µM | 140,000 compounds, 0.51% hits | AID 804;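 active = inhibition above a set limit, 3 SD over the mean compound inhibition, cut at about 44% in these data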
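test system = yeast BB579 (DeaD) | buffer or medium = restrictive CSMM-D medium | doses = single compound dose of 10 µM, 0.25% DMSO final | times = 4 h preincubation and 48 h exposure at 30 °C | technique = culture absorbance at 615 nm | benchmarks = amphotericin B 10 µg/mL, positive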
WT yeast gro inh – growth inhibition of WT yeast, mitochondrial fusion screen. mitochondrial fusion phenotypic screen, WT strain. inhibition, % at 10 µM. 190,000 compounds, 2.1% hits. AID 1362; in the data active = inhibition above about 58%; tested in S. cerevisiae
RAM inhibit – yeast RAM network inhibition. S. cerevisiae dse1pr::URA3 reporter, 5-FOA growth OD615, 2 d; analog-sensitive cbk1-as2 kinase mutant strain. inhibition, % at 50 µM. 190,000 compounds, 1.8% hits. AID 868;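 active = inhibition above a set limit, 3 SD over mean compound inhibition, cut at about 8.4% in these data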;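 also: 0% = DMSO-only wells with no growth and 100% = 10 µM 1-NA-PP1 full growth; inhibition rescues growth on 5-FOA so higher OD means more RAM inhibition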
Yeast life ext – extends the lifespan of yeast | S. cerevisiae growth with nicotinamide, OD615; deaD strain in restrictive glucose medium | inhibition of the nicotinamide effect, % at 10 µM | 130,000 compounds, 0.68% hits | AID 775;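 active = inhibition above a set limit, placed 3 SD over the median of all compounds, cut at about 26% in these data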;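 also: 0% = nicotinamide-treated wells and 100% = cells grown without nicotinamide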
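assay system = DeaD-strain S. cerevisiae | measured by = absorbance at 615 nm | probe or stimulus = nicotinamide 1.5 mM | buffer or medium = CSMM-D glucose medium, restrictive | times = 48 h at 30 °C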
* = called active by the depositor; . = not tested or not shown.

SMILES | Yeast growth inh | WT yeast gro inh | RAM inhibit | Yeast life ext
CS(=O)(=O)c1nc(-c2ccccc2)cc(C(F)(F)F)n1 | -36 | 34 | -2 | 75*
CCC(C)NC(=O)C1CN(S(=O)(=O)c2ccccc2)CCN1S(=O)(=O)c1ccccc1 (centres undefined) | 27 | 3 | 2 | -13
COC(=O)CN(c1ccc2c(c1)OCCO2)S(=O)(=O)c1ccccc1 | -17 | 73* | 2 | 22
CC(C)=C1C2CCC1C(C(=O)Nc1sc(C)c(-c3ccc(C(C)C)cc3)c1C(N)=O)C2C(=O)O (centres undefined) | -35 | 62* | 4 | 2
CN([C@@H](Cc1ccc(OS(=O)(=O)c2cccc3cnccc23)cc1)C(=O)N1CCN(c2ccccc2)CC1)S(=O)(=O)c1cccc2cnccc12 | -54 | -1 | 9.2* | 6
N=C(N)SCc1cn(-c2ccccc2)nc1-c1ccc(Br)cc1 | . | 85* | -1 | .
CC(c1ccco1)N(C(=O)c1ccccc1NS(=O)(=O)c1cc([N+](=O)[O-])ccc1Cl)c1ccccn1 (centres undefined) | -29 | 27 | 3 | 59*
CC(=O)Nc1ccc(C(=O)OCC(=O)N(Cc2ccccc2)C(C)(C)C)cc1 | -14 | -4 | 0 | 54*
O=[N+]([O-])c1ccc(C=Nc2ccc(Cl)c([N+](=O)[O-])c2)s1 | . | 14 | -1 | .
O=C(c1ccccc1)C1CCc2occc2C1=O (centres undefined) | -31 | 6 | 0 | -17
CS(=O)(=O)c1nc2ccccc2n1Cc1ccccc1 | -32 | 94* | 1 | -14
Cc1ccccc1S(=O)(=O)Oc1ccccc1C(=O)Oc1ccccc1 | -12 | 6 | 8 | -13
CCOC(=O)CC(NC(=O)Cn1nnc(-c2ccccc2F)n1)c1ccc(OC)cc1 (centres undefined) | . | -6 | 9.7* | .
CC1CC(=O)Nc2ccccc2N1C(=O)CN1CCN(c2ccccc2)CC1 (centres undefined) | . | -3 | 1 | .
CCCSc1nc(C)c(-c2csc(C(C#N)=C3CCCC3)n2)cc1C#N | -32 | 3 | 8.9* | -21
Cc1cc(N2CCCCC2)nc(-c2ccc(Br)cc2)n1 | . | 66* | 0 | .
Cc1c(C(=O)N2CCN(c3ccc(C(F)(F)F)cn3)CC2)oc2ccccc12 | -26 | 71* | 4 | -12
CCOC(=O)C(CSCC(=O)c1ccc(Cl)cc1)NC(=O)OC(C)(C)C (centres undefined) | -15 | -6 | -1 | -12
CCCCC(=O)OCC(=O)c1cc(C)n(-c2c(C)n(C)n(-c3ccccc3)c2=O)c1C | . | -28 | 1 | .
COC(=O)c1sccc1-c1ccc(C(=O)Nc2cccc(Cl)c2)o1 | -44 | 19 | 9.8* | -10
CC(C)c1ccc(OCC(=O)NC(=S)Nc2ccc3c4c(cccc24)CC3)cc1 | -35 | 5 | 9.1* | -15
COc1ccc(N(CC(=O)Nc2ccc3c(c2)OCO3)S(=O)(=O)c2ccccc2)cc1 | . | 12 | 4 | .
CCOc1c(OC(C)=O)ccc(/C=C/c2ccc3cccc(OC(C)=O)c3n2)c1[N+](=O)[O-] | -31 | 65* | 2 | -5
CCCCNC(=S)NCc1ccc2[nH]c3c(c2c1)CCCC3 | . | 69* | 7 | .
CCOc1ccc2nc(SC3CC(=O)N(c4ccc(OC)cc4OC)C3=O)sc2c1 (centres undefined) | . | 25 | 4 | .
SMILES | Yeast growth inh | WT yeast gro inh | RAM inhibit | Yeast life ext
O=Nc1ccc(NOC(=O)c2ccccc2Br)cc1 | -32 | 59* | 3 | -2
Cc1[nH]n(-c2ncc(-c3ccc(Cl)cc3)s2)c(=O)c1C(c1ccc(Cl)cc1)C(C#N)C#N (centres undefined) | -9 | 20 | 8.6* | 8
COc1ccccc1-c1nc(C#N)c(N2CCc3ccccc3C2)o1 | -59 | -4 | 10* | -23
O=C(Nc1ccccc1)C1=C[C@@H](c2ccc(Br)cc2)C[C@@H](OCCCCO)O1 | . | 32 | 7 | .
Cc1c(N=C2SCC(=O)N2/N=C\c2ccc(Br)cc2)c(=O)n(-c2ccccc2)n1C | -8 | 18 | 4 | -3
C/C(=N\NC(=S)NC1CCCCC1)c1c(F)cccc1F | . | 74* | 2 | .
O=C(CSc1ccc2c(c1)OCCO2)NCCc1ccc(Cl)cc1Cl | -17 | 53 | 8.4* | -1
CCOCCCNC(=S)NCCCNc1nc2c(C)c(C)ccc2cc1C#N | . | 74* | 5 | .
O=C(Nc1cccc(Cl)c1)C1C2CCC3C(CCC21)C3(Cl)Cl (centres undefined) | -8 | 80* | 1 | -1
CCOC(=O)C1(CCc2ccccc2)CCN(C(=O)C2CCCO2)CC1 (centres undefined) | . | 4 | 3 | .
Cc1cc(NC(=S)Nc2ccc(C)c(Cl)c2)n[nH]1 | . | 75* | 1 | .
COC(=O)c1ccc(Cl)c(-c2ccc(/C=N/NC(=O)Nc3ccccc3)o2)c1 | -66 | 8 | 9.0* | -13
CCCNS(=O)(=O)c1ccc(OCC(=O)N2CCOCC2)cc1 | -18 | -5 | 1 | .
COCCCn1c(SCC(=O)NC(C)(C)C)nnc1-c1ccccc1 | -39 | 66* | 1 | -8
Cc1cc(C(=O)OCC(=O)N2CC(C)OC(C)C2)ccc1[N+](=O)[O-] (centres undefined) | . | -2 | -1 | .
c1ccc(CCSc2ncnc3nc[nH]c23)cc1 | -33 | 0 | 2 | -5
COc1cc(NC(=S)NC(=O)c2ccccc2F)ccc1NC(=O)c1cccs1 | . | 8 | 8 | .
Cc1cccc(Cn2c(Cc3ccccc3)nc3ccccc32)c1 | -2 | 72* | 2 | 9
CCC(=O)C1=C(O)C(c2cccc(Oc3ccccc3)c2)CCC1=O (centres undefined) | . | 63* | 0 | .
CCCCOC(=O)n1c(=S)oc2cc(Cl)ccc21 | 98* | 32 | -1 | -23
O=C(O/N=C1\C(=O)N(c2ccccc2)c2ccccc21)C1CC1 | . | -21 | 0 | .
CC(C)(C)c1ccc(OC(=O)c2ccc3nsnc3c2)cc1 | -76 | 73* | 5 | -7
C/C(=N\NC(=S)NC1CCCCC1)c1cccs1 | . | 71* | 3 | .
O=C(c1ccco1)N(CC1CCCO1)c1nc(-c2ccccc2)cs1 (centres undefined) | -44 | 18 | 7 | -9
O=C(ONC1=NCCCCC1)c1c(F)cccc1F | 14 | -6 | -1 | -6
SMILES | Yeast growth inh | WT yeast gro inh | RAM inhibit | Yeast life ext
CSc1nc(N(C)C)nc(N(C)C#N)n1 | . | 11 | 0 | .
COc1ccc(C2(NC(C)=O)CCN(C(=O)c3cccs3)CC2)cc1 | -11 | 8 | 0 | .
COc1ccc(/C=C/C(=O)Nc2cc(C)nn2-c2nc3ccccc3[nH]2)cc1 | -8 | 3 | 5 | -1
N#CCCn1nc(-c2ccccc2)cc1Nc1ccccc1NC(=O)C(F)(F)F | -35 | -12 | 4 | 0
Cc1[nH]c2ccccc2c1Cc1nnc(SCc2ccccc2)o1 | -22 | 12 | 6 | -9
COc1cc(/C=C(\C#N)c2nc3c(s2)CCCC3)ccc1O | -6 | 53 | 9.6* | -9
CCOC(=O)N1CCC(=NNC(=O)COc2ccc(OC)cc2)CC1 | -27 | -2 | -1 | -4
O=S(=O)(/N=C(\Sc1ccc(Cl)cc1)c1ccccc1)c1ccccc1 | 88* | 11 | -1 | -21
CCc1c(O)cc2n(c1=O)-c1ccc(Cl)cc1C2(C)C | -25 | 24 | 1 | .
CCCCSc1cnn(-c2ccccc2)c(=O)c1SCCCC | -6 | 64* | 2 | .
O=C(Oc1ccc(Nc2ncnc3ccccc23)cc1)c1cccnc1 | . | -9 | 2 | .
CCc1ccc(/C=C/C(=O)C2C(=O)c3ccccc3C2=O)cc1 | -9 | 7 | 9.1* | 28
